Assay outcomes: PubChem BioAssay, several laboratories
A selection: hits, their analogues and other compounds. The true share with any hit is near 2.1%.
beta cell repl = inducers of MIN6 beta-cell proliferation, primary screen, ATP luminescence, uHTS | MIN6 cells proliferation, ATPlite luminescence, 48 h; cells starved in 0.2% serum; 100% = growth in 10% serum | proliferation, % at 10 µM | 330,000 tested, 0.29% active;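 active = compounds whose signal lies at least 3.5 SD above the mean of all wells on their plate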;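 also: 0% = DMSO-treated cells in low-serum medium and 100% = 10% serum control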
MC4R antag cAMP = MC4R antagonists of cAMP signaling, primary screen, cell-based, TR-FRET, antagonist arm of biased-ligand search | Melanocortin receptor 4 (Homo sapiens), P32245 | MC4R-expressing cells, MTII-stimulated cAMP, LANCE TR-FRET | inhibition, % at 6.5 µM | 360,000 tested, 0.48% active | AID 540295, 2011;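 active = inhibition above its plate's cutoff, the mean of tested wells on that plate plus 3 SD, cut at about 29% in these data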;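 also: 0% = Melanotan II alone and 100% = Melanotan II plus saturating MCL0020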
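System: U2OS-MC4R stable cell line; Technique: Eu-cAMP/anti-cAMP TR-FRET, emission 671 nm; Repeats: single well per compound; Also added: Melanotan II; Dosing: one concentration, 6.5 µM nominal; Schedule: 30-min compound, 1-h challenge, 1-h detection, room temperature.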
NOD2 RIPK2 PPI = NOD2-RIPK2 binding disruptors in cells, primary screen, fluorescence, CHO cells, BLA complementation; inhibition, % at 4.98 µM; AID 624267, 2012; Receptor-interacting serine/threonine-protein kinase 2 (Homo sapiens), O43353; CCF4 ratio; 360,000 tested, 0.38% active; in the data active = inhibition above about 21%;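 also: 0% = vehicle only and 100% = reference blocker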
Target sequence (O43353 whole entry, looked up): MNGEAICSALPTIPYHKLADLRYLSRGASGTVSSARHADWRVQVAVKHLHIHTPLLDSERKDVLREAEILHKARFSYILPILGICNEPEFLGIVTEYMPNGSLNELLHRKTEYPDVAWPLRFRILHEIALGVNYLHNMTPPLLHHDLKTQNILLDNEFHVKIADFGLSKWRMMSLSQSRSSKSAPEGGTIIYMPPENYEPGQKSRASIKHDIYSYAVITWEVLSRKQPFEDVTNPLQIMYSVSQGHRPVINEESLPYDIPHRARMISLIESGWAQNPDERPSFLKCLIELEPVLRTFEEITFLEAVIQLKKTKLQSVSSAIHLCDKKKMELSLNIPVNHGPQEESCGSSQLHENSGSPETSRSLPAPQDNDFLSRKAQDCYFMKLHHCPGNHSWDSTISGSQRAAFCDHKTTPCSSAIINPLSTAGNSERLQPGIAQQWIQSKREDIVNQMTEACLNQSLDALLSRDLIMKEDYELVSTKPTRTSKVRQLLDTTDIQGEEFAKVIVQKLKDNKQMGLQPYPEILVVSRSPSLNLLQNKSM
TLR9-MyD88 inh = inhibitors of TLR9-MyD88 association in cells, primary screen, cell-based, CHO, BLA complementation, fluorescence; Toll-like receptor 9 (Homo sapiens) + Myeloid differentiation primary response protein …; CCF4 FRET ratio; inhibition, % at 4.98 µM; 340,000 tested, 0.21% active;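 active = inhibition above the mean over all tested compounds plus 3 SD, cut at about 21% in these data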;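 also: 0% = DMSO only wells and 100% = clavulanate BLA inhibitor control wells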
MC4R ag barr = MC4R agonists recruiting beta-arrestin, primary screen, cell-based, luminescence, agonist arm of biased-ligand search. Melanocortin receptor 4 (Homo sapiens), P32245. U2OS MC4R beta-arrestin complementation; percent of melanotan II response, DMSO zero. activation, % at 8.9 µM. 360,000 tested, 0.98% active. AID 540308, 2011;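 active = activation above a per-plate cutoff, the mean activation of sample wells on that plate plus 3 SD, cut at about 8% in these data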
TLR4 MyD88 comp = inhibitors of TLR4-MyD88 association in cells, primary screen, cell-based, HeLa CL3-4, BLA complementation, FRET ratio | 200,000 tested, 0.18% active | HeLa CL3-4 TLR4/MyD88 BLA complementation | AID 861, 2007 | Toll-like receptor 4 (Homo sapiens) + Myeloid differentiation primary response protein … | inhibition, % at 8.4 µM; in the data active = inhibition above about 25%;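 also: 0% = vehicle and 100% = reference inhibitor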
U2OS cAMP counter = nonselective cAMP signaling inhibitors, parental cells, counter-screen for MC4R biased antagonist project, cell-based, TR-FRET, U2OS, forskolin, triplicate. shares compounds with MC4R antag cAMP. LANCE TR-FRET. inhibition, % at 6.5 µM. 1,600 tested, 26% active. AID 602193, 2012;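 active = mean inhibition over triplicates above the low-control well mean plus 3 SD, set per campaign, cut at about 13% in these data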;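 also: signal is single emission at 671 nm which falls as cellular cAMP rises; 0% = forskolin-stimulated wells and 100% = buffer without forskolin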
MC4R cAMP antag = MC4R cAMP antagonists, retest, confirmation, cell-based, TR-FRET; AID 602195, 2012; shares compounds with MC4R antag cAMP; MC4R-expressing cells, MTII-stimulated cAMP; inhibition, % at 6.5 µM; 1,600 tested, 27% active; in the data active = inhibition above about 29%;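 also: 0% = agonist stimulated wells alone and 100% = agonist stimulated wells plus saturating reference antagonist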
Starred values were filed as active, the others as inactive; / = no result shown.

SMILES	beta cell repl	MC4R antag cAMP	NOD2 RIPK2 PPI	TLR9-MyD88 inh	MC4R ag barr	TLR4 MyD88 comp	U2OS cAMP counter	MC4R cAMP antag
Cc1ccc(NC(=S)N/N=C/c2c(C)[nH]c3ccccc23)cc1	-5	-11	-6	10	-1	10	/	/
O=C(O)c1cc(-c2cccnc2)nc2ccc(Br)cc12	2	49*	-10	-11	-1	-6	42*	68*
COc1cccc(C(C(=O)NC(C)(C)C)N(Cc2ccc(F)cc2)C(=O)CCC(=O)Nc2cc(C)on2)c1OC (centres undefined)	-2	30*	-4	-6	0	/	2	6
Cc1cc(C)n(S(=O)(=O)c2cc(C(=O)O)c(Cl)cc2Cl)n1	-1	1	-5	-10	0	6	/	/
Cc1cc(C)n(-c2nnc(Cl)c3ccccc23)n1	0	37*	-2	2	-5	10	30*	46*
Cc1c(CCOC(=O)C2C3CC4CC(C3)CC2C4)sc[n+]1CC(=O)c1ccc(Br)cc1 (centres undefined)	-4	0	6	-7	7	21	/	/
Cc1cc(C#N)c(C)c(SCc2[nH]nc3c2C(c2ccccc2)C(C#N)=C(N)O3)n1 (centres undefined)	-5	31*	-12	6	1	2	4	-6
COC(=O)C(Cc1ccccc1)NC(=O)CC(C)CC(=O)Nc1ccc(OC)cc1OC (centres undefined)	1	35*	-5	-7	0	/	9	9
Cc1ccccc1OCCC(=O)OCC(=O)Nc1cc(S(=O)(=O)N2CCOCC2)ccc1Cl	-2	35*	-3	-2	1	5	2	3
CCOC(=O)c1cc2c(=O)n3cccc(C)c3nc2n(CCOC)c1=NC(C)=O	-1	1	1	/	0	/	/	/
CCCCCc1c(CC)ncn1CCc1ccccc1OC	/	/	-7	/	/	/	/	/
CCOc1cc(/C=C2\SC(N)=NC2=O)ccc1O	0	-17	-6	4	-2	/	/	/
Cc1ccc(NC(=O)c2ccccc2[N+](=O)[O-])nc1	-2	38*	-9	-2	1	-8	0	-8
Cc1ccc(NC(=O)CN2CCC(NC(=O)c3cccc(F)c3)CC2)cc1C	-2	30*	-6	-3	3	/	2	-7
Cc1cccc(C)c1Nc1ncnc(N)c1[N+](=O)[O-]	0	-3	1	14	0	-1	/	/
CCCCCCCC[n+]1cccc2c3ccccc3ccc21	-7	-13	-2	-3	7	15	/	/
COc1ccc(OC)c(NC(=O)c2cccc(N3C(=O)C4C5C=CC(C6CC56)C4C3=O)c2)c1 (centres undefined)	-3	7	-12	8	-2	/	/	/
Oc1ccc(C(c2nnnn2CCc2ccccc2)N2CCN(c3nc4ccccc4s3)CC2)cc1 (centres undefined)	-5	31*	1	-10	-1	/	2	13
O=C(c1ccccc1)C(CCC(CN1CCOCC1)C(=O)c1ccccc1)CN1CCOCC1 (centres undefined)	-3	41*	30*	10	-1	4	-4	-2
CSCCC(NC(=O)c1ccc([N+](=O)[O-])cc1Cl)C(=O)OCC(=O)NC1CCCC(C)C1C (centres undefined)	-5	33*	0	2	2	4	17*	40*
Cc1cc(C)cc(C(=O)NCC(=O)OCC(=O)NCc2ccco2)c1	-2	39*	-3	1	5	-2	5	11
COc1ccc(NC(=O)c2cc3c(=O)n(C)c4ccccc4c3s2)cc1OC	0	0	-13	-5	-2	-7	/	/
S=c1[nH]ccc2ccccc12	/	29*	-9	-4	-2	/	-3	0
CCOC(=O)C1=CC[C@@H](c2cccc(Br)c2)N(S(=O)(=O)c2ccc(F)cc2)[C@H]1c1cccc(Cl)c1	/	/	-2	/	/	/	/	/
COc1ccc2nc(SCC(=O)NCc3ccc(OC)c(OC)c3)[nH]c2c1	-1	13	-5	5	-1	/	/	/
SMILES	beta cell repl	MC4R antag cAMP	NOD2 RIPK2 PPI	TLR9-MyD88 inh	MC4R ag barr	TLR4 MyD88 comp	U2OS cAMP counter	MC4R cAMP antag
Cn1nc([N+](=O)[O-])nc1Sc1cccc2cccnc12	-6	30*	-3	3	0	0	8	3
S=c1[nH]nc(-c2cccnc2)o1	-1	13	-1	-8	-1	9	/	/
Nc1ccc(C(=O)NN2C(=O)[C@H](Cl)C2c2ccc(Cl)cc2)cc1 (some centres undefined)	/	37*	-1	-2	0	/	22*	19
CCOc1ccc(NS(=O)(=O)c2cc(OC)ccc2OC)cc1	1	-5	-12	2	2	4	/	/
CC(=O)Nc1ccc(NC(=O)c2ccc(Cl)nc2)cc1	-1	-4	-5	-2	0	/	/	/
CCOC(=O)N1CCN(C(=O)CSc2nnc3[nH]c(=O)c(C)c(C)n23)CC1	1	15	3	2	-4	/	/	/
Cc1cccnc1NC(=O)C(C)N1C(=O)c2ccccc2C1=O (centres undefined)	-3	31*	-1	-3	1	/	-5	-18
CN(CCC1CCOCC1)C(=O)C1CCC(=O)N(CCc2ccccc2)C1 (centres undefined)	-2	0	-1	1	-1	/	/	/
Cc1cc(C(=O)N/N=C/c2ccc(-c3ccc([N+](=O)[O-])cc3C)o2)n[nH]1	0	-12	4	-2	0	/	/	/
NC(N)=Nc1ccc(C=C2C=Cc3ccccc32)cc1	/	-8	6	11	2	/	/	/
O=C(O)c1cc(-c2ccc3c(c2)OCO3)nc2ccc(Br)cc12	-4	37*	-2	-10	-2	-15	12	30*
O=[N+]([O-])c1ccccc1S(=O)(=O)N1CCc2ccccc2C1	-1	4	-1	0	-3	-15	/	/
CCOc1ccccc1NC(=O)COC(=O)/C=C/c1cccs1	3	7	-11	-10	0	/	/	/
